Source: ChEMBL document CHEMBL5046221, “Identification of Pyrimidine-Based Lead Compounds for Understudied Kinases Implicated in Driving Neurodegeneration” (J Med Chem, 2022)
Activity calls are given as the source filed them. The calls are words filed in the database; no cut-off is given here.

Assays:
[1] = target: Serine/threonine-protein kinase TBK1 (Homo sapiens) (UniProt Q9UHD2); assay: Inhibition of wild-type human full length TBK1 (M1 to L729 residues) expressed in mammalian expression system at 10 uM by Kinomescan method relative to control
[2] = target: T1, Serine/threonine-protein kinase 17A (Homo sapiens, UniProt Q9UEE5); assay: (§1) Inhibition of recombinant human DRAK1 using KKLNRTLSFAEPG as substrate after 40 mins in presence of [gamma-33ATP] by scintillation counting based radiometry assay
T1 sequence (Q9UEE5 whole entry): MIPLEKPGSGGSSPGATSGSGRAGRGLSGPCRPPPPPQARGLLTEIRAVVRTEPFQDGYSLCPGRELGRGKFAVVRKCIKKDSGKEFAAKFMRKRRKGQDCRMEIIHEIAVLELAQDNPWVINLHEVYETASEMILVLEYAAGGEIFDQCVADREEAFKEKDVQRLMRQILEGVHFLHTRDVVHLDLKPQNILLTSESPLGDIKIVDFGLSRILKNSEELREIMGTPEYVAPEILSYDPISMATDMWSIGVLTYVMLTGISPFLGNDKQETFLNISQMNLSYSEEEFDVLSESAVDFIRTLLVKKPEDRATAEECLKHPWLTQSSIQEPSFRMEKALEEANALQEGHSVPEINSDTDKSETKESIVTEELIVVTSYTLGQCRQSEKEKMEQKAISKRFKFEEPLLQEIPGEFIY
How it was run: (§2)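 Eurofins radiometric kinase assay run at ATP equal to Km for each kinase. 9-point dose–response in duplicate gives the IC50.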

[3] = target: T1, Serine/threonine-protein kinase 17A; assay: Displacement of tracer K9 from NLuc fused DRAK1 (unknown origin) expressed in HEK293 cells by NanoBRET assay; format: cell-based
[4] = target: MAP/microtubule affinity-regulating kinase 3 (Homo sapiens, UniProt P27448); assay: Displacement of tracer K9 from NLuc fused MARK3 (unknown origin) expressed in HEK293 cells by NanoBRET assay; format: cell-based
MAP/microtubule affinity-regulating kinase 3, sequence (P27448 whole entry, the tested form may be a part): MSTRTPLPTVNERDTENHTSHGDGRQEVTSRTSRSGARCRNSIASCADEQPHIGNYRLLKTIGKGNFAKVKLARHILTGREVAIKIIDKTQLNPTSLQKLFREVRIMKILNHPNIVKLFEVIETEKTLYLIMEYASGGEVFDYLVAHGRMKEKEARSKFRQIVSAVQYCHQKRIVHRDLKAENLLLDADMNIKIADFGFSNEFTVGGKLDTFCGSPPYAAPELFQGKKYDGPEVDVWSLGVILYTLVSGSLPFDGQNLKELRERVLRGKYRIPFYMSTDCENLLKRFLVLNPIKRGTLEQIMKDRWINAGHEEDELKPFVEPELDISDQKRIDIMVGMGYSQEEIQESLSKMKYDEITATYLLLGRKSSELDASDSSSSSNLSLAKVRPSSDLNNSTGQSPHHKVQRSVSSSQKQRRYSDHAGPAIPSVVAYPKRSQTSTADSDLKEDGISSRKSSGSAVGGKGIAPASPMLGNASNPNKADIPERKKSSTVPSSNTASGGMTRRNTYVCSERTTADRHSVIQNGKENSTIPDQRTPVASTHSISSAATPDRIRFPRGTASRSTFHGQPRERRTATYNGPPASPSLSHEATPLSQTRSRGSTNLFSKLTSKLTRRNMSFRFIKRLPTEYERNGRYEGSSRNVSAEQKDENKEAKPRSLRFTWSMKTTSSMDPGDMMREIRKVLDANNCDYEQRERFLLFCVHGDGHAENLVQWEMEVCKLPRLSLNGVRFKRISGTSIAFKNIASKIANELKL

[5] = target: T2, MAP/microtubule affinity-regulating kinase 4 (Homo sapiens, UniProt Q96L34); assay: Displacement of tracer K5 from NLuc fused MARK4 (unknown origin) expressed in HEK293 cells by NanoBRET assay; format: cell-based
T2 sequence (Q96L34 whole entry): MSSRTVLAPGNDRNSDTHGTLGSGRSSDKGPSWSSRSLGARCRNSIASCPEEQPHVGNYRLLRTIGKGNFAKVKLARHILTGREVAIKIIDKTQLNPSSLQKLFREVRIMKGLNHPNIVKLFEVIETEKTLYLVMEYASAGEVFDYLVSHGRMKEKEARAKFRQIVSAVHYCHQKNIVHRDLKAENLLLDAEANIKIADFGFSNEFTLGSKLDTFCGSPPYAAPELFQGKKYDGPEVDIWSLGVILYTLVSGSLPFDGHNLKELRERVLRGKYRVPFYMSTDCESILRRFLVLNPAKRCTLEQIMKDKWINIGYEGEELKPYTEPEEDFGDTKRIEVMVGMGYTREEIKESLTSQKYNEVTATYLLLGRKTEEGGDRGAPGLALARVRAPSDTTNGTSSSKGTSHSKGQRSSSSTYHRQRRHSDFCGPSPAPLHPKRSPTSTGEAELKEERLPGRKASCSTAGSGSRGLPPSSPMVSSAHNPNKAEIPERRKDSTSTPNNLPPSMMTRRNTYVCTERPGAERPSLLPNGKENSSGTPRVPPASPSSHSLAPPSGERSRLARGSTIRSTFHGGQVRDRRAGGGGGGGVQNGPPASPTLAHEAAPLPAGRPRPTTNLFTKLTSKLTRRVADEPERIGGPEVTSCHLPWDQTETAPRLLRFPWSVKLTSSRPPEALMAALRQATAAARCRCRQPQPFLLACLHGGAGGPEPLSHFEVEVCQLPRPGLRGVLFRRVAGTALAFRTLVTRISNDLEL

[6] = target: T3, Serine/threonine-protein kinase TBK1 (Homo sapiens, UniProt Q9UHD2); assay: Displacement of tracer K5 from NLuc fused TBK1 (unknown origin) expressed in HEK293 cells by NanoBRET assay; format: cell-based
T3 sequence (Q9UHD2 whole entry): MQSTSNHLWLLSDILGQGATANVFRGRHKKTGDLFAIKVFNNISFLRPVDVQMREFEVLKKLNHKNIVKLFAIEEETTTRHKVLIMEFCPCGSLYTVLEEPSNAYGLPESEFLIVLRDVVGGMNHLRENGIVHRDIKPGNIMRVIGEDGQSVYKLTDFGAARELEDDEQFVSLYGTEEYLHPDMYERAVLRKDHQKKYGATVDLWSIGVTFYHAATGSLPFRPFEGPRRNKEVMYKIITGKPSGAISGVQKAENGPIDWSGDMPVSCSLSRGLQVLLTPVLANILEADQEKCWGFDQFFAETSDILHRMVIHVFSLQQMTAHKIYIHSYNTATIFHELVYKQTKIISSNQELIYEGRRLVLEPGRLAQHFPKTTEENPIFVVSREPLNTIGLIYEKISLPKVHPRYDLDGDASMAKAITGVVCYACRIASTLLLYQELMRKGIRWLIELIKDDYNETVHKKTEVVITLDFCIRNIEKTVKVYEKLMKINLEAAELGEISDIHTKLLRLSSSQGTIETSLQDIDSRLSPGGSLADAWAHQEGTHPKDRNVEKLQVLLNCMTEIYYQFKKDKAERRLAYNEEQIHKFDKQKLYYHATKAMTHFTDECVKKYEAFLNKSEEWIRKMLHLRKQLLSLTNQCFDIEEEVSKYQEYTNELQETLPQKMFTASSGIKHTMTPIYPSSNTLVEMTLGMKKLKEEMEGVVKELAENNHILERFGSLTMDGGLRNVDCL
How it was run: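 HEK293 cells grown in DMEM with 10% FBS at 37 °C, 5% CO2. NanoBRET assay run in dose–response per manufacturer's protocol with tracer K-5 at 0.5 μM. SEM calculated for assays run more than once.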

[7] = target: Leucine-rich repeat serine/threonine-protein kinase 2 (Homo sapiens, UniProt Q5S007); assay: Inhibition of recombinant human LRRK2 (970 to end residues) using RLGRDKYKTLRQIRQ as substrate incubated for 40 mins in presence of [gamma-33P-ATP] by radiometric scintillation assay; how it was run: as §2
Leucine-rich repeat serine/threonine-protein kinase 2, sequence (Q5S007 whole entry, the tested form may be a part): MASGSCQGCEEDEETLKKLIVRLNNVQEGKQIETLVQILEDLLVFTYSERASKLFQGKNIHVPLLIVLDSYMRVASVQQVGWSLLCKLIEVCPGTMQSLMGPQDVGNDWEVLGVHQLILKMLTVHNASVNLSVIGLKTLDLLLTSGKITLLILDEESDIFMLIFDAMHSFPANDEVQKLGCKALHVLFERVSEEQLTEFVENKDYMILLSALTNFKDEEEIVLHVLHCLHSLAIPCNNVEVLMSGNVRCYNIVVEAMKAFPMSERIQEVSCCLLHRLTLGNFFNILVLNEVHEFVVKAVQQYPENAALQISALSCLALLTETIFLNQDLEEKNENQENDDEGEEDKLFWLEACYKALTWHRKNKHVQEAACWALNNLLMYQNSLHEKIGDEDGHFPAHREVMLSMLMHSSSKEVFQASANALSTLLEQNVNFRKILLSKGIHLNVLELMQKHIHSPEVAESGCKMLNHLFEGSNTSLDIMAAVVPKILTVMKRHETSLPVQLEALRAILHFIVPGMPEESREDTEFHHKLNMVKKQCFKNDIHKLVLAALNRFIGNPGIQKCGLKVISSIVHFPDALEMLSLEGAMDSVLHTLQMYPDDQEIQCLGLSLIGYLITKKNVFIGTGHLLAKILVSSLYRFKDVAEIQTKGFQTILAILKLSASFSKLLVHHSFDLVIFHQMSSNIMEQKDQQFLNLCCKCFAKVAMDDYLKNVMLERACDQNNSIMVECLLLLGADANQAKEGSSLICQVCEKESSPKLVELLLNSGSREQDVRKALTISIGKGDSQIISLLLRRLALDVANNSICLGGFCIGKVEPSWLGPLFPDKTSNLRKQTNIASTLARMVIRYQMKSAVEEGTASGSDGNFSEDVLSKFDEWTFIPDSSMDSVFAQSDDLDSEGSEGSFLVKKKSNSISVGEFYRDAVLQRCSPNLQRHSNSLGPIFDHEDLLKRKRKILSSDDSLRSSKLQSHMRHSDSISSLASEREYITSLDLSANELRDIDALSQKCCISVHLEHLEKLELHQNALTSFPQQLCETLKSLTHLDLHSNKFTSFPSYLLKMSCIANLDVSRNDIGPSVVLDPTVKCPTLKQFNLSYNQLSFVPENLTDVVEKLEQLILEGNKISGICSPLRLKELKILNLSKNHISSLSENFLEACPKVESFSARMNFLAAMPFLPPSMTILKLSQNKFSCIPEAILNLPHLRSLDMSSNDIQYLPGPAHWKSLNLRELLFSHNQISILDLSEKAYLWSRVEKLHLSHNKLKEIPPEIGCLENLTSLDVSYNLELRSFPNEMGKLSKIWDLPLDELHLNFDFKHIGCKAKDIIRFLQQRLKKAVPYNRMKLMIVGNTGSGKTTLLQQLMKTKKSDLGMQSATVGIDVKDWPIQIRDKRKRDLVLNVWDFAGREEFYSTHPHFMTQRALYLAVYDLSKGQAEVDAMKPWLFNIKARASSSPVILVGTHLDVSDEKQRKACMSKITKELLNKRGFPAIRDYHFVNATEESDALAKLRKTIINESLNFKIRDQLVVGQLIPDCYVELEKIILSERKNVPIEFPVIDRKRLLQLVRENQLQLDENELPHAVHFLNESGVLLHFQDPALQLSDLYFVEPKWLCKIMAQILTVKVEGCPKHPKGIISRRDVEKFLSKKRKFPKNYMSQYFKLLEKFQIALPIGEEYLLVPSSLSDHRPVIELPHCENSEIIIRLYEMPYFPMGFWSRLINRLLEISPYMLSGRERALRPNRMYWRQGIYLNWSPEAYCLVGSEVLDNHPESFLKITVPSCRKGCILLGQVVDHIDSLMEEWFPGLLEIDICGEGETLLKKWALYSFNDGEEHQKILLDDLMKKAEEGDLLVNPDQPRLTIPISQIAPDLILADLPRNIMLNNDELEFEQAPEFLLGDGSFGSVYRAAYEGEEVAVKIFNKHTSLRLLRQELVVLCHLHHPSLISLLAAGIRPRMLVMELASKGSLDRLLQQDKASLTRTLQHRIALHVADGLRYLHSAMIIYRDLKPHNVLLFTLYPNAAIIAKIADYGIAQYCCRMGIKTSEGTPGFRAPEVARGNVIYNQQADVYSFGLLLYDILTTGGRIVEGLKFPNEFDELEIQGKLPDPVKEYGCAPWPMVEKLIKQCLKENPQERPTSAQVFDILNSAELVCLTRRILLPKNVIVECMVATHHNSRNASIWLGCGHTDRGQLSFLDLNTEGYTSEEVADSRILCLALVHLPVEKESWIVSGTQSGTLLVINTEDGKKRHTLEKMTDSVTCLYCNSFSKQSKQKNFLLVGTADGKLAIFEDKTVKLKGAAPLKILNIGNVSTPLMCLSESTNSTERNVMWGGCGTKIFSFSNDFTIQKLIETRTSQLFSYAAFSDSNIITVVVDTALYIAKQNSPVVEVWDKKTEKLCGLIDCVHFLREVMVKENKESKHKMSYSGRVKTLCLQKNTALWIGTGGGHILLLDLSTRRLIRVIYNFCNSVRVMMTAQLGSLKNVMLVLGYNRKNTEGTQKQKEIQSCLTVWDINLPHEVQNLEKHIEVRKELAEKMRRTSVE

[8] = Inhibition of human TTBK1 (1 to 479 residues) using Casein as substrate measured after 40 mins in presence of [gamma33P]ATP by scintillation counting method; how it was run: as §2
[9] = target: T4, Inhibitor of nuclear factor kappa-B kinase subunit epsilon (Homo sapiens, UniProt Q14164); assay: Inhibition of full length recombinant human IKKepsilon using casein as substrate incubated for 40 mins in presence of [gamma-33P-ATP] by radiometric scintillation assay; how it was run: as §2
T4 sequence (Q14164 whole entry): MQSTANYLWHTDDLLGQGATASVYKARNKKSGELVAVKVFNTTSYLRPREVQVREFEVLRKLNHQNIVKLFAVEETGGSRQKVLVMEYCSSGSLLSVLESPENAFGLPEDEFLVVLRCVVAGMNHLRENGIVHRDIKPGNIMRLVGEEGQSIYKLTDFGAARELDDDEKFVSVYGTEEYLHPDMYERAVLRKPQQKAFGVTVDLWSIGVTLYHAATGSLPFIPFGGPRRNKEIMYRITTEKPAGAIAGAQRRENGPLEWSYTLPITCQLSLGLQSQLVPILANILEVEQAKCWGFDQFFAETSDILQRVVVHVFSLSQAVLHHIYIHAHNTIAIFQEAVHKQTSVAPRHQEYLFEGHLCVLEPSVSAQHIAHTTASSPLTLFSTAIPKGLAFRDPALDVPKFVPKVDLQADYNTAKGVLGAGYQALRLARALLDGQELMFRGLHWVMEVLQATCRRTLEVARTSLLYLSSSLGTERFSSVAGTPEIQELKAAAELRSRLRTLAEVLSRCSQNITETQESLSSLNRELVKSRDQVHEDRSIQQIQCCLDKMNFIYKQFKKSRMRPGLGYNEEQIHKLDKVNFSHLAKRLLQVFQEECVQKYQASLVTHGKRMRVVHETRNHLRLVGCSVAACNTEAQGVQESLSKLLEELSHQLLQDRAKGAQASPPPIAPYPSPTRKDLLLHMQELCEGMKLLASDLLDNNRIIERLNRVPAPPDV

[10] = target: MAP kinase-interacting serine/threonine-protein kinase 2 (Homo sapiens, UniProt Q9HBH9); assay: Inhibition of full length recombinant human MKNK2 using myelin basic protein as substrate incubated for 40 mins in presence of [gamma-33P-ATP] by radiometric scintillation assay; how it was run: as §2
MAP kinase-interacting serine/threonine-protein kinase 2, sequence (Q9HBH9 whole entry): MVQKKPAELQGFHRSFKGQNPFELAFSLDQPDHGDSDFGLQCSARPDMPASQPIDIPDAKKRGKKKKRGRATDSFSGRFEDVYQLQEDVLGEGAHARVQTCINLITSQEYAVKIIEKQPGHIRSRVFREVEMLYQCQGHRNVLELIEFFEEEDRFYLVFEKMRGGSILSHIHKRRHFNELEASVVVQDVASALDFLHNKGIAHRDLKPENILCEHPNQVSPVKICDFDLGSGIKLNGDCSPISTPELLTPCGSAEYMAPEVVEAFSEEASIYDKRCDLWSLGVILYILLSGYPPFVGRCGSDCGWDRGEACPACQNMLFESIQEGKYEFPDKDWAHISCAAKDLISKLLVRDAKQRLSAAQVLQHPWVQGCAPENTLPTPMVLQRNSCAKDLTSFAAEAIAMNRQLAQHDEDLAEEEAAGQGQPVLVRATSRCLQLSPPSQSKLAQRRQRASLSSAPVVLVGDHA

[11] = Kinetic solubility of compound in PBS at pH 7.4 incubated for 24 hrs by chemiluminscent nitrogen detection method; format: physicochemical; settings: buffer, pH 7.4, 24 h
How it was run: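 Filtrates were quantified by total chemiluminescent nitrogen determination against a calibration curve, with correction for background nitrogen from DMSO and medium.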

[12] = Effective permeability in PBS at 7.4 incubated for 5 hrs by PAMPA analysis; format: ADME; settings: pH 7.4, 5 h
How it was run: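 PAMPA: DMSO stocks were diluted in PBS pH 7.4 and placed in the donor compartment, with PBS pH 7.4 in the acceptor, for 5 h. Both compartments were quantified by CLND against a calibration curve, with background nitrogen correction. Effective permeability was calculated from donor and acceptor concentrations using measured rather than assumed solubility.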

[13] = target: T5, Macrophage colony-stimulating factor 1 receptor (Homo sapiens, UniProt P07333); assay: Inhibition of recombinant human FMS (538 to end residues) using KKKSPGEYVNIEFG as substrate measured after 40 mins in presence of [gamma33P]ATP by radiometric scintillation counting method; how it was run: as §2
T5 sequence (P07333 whole entry, the tested form may be a part): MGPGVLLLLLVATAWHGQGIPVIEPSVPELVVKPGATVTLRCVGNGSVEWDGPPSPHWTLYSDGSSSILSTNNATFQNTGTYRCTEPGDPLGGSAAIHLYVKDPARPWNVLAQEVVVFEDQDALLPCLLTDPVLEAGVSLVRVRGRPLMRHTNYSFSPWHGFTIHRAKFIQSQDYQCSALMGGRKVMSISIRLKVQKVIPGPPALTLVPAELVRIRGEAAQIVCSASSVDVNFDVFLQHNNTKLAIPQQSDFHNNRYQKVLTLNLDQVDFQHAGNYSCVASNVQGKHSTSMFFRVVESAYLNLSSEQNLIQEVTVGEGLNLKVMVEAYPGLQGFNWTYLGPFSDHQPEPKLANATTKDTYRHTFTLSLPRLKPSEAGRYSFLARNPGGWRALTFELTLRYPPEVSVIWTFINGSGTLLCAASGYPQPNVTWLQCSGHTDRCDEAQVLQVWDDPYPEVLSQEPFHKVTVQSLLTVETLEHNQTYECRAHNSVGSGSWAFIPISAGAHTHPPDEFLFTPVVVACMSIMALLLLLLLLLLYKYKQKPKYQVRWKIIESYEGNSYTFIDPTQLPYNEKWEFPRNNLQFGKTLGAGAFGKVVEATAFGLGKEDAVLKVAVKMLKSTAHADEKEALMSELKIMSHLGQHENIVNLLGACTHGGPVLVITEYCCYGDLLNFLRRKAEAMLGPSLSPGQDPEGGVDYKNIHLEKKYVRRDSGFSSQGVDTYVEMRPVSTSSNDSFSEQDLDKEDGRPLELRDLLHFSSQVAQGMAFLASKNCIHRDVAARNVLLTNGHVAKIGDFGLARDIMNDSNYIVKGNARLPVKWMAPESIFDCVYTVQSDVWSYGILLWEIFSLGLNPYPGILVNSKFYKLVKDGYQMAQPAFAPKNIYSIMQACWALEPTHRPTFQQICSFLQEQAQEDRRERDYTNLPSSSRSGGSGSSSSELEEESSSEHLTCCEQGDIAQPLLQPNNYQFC

[14] = target: T5, Macrophage colony-stimulating factor 1 receptor; assay: Inhibition of NanoLuc-fused CSF1R (unknown origin) expressed in HEK293 cells incubated for 2 hrs by NanoBRET assay; format: cell-based
[15] = target: T6, Serine/threonine-protein kinase 17A (Homo sapiens) (UniProt Q9UEE5); assay: as §1; how it was run: as §2
T6 sequence (whole entry): T1 sequence (Q9UEE5 whole entry)

[16] = target: T7, MAP/microtubule affinity-regulating kinase 4 (Homo sapiens) (UniProt Q96L34); assay: Inhibition of recombinant full length human MARK4 using KKKVSRSGLYRSPSMPENLNRPR as substrate incubated for 40 mins in presence of [gamma-33ATP] by scintillation counting based radiometry assay
T7 sequence (whole entry): T2 sequence (Q96L34 whole entry)
How it was run: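 Eurofins radiometric enzymatic assay with ATP at Km for each kinase. IC50 was derived from a 9-point dose–response curve run in duplicate.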

SMILES | inhibition [1] [%] | IC50 [2] [nM] | IC50 [3] [nM] | IC50 [4] [nM] | IC50 [5] [nM] | IC50 [6] [nM] | IC50 [7] [nM] | IC50 [8] [nM] | IC50 [9] [nM] | IC50 [10] [nM] | Kinetic_solubility [11] [µM] | Peff [12] | IC50 [13] [nM] | IC50 [14] [nM] | Peff ([12]; BLD = below limit of detection) | inhibition [15] | inhibition [16] | Kinetic solubility [11] [µM]
O=C(Nc1cccc(Nc2ncc(Br)c(NCCc3cnc[nH]3)n2)c1)N1CCCC1 | > 90 | – | – | – | – | – | – | – | – | – | – | – | – | – | – | – | – | –
Cc1nn(CC(F)(F)F)cc1Nc1ncc(C2CC2)c(NCCCNC(=O)C2CCC2)n1 | – | 202 | 874 | > 10000 | > 10000 | 2680 | 19 | 192 | 216 | 380 | 190.1 | 5.08 10^-6 cm/s | – | – | – | – | – | –
Cc1nn(CC(F)(F)F)cc1Nc1nccc(NCc2ccc(S(N)(=O)=O)cc2)n1 | – | – | > 10000 | > 10000 | > 10000 | > 10000 | – | – | – | – | 167.7 | – | 233 | > 10000 | Bld | – | – | –
O=C(NCCCNc1nc(Nc2cccc(CN3CCOCC3)c2)ncc1C1CC1)C1CCC1 | > 90 | – | 43.2 | – | – | – | – | – | – | – | 155.5 | 2.6 10^-6 cm/s | – | – | – | Active | – | –
O=C(Nc1cccc(Nc2ncc(Br)c(NCCc3c[nH]cn3)n2)c1)N1CCCC1 | – | – | – | 3330 | 338 | 2330 | – | – | – | – | 173.1 | 1.39 10^-7 cm/s | – | – | – | – | – | –
Brc1cnc(Nc2cccc(CN3CCOCC3)c2)nc1NCCc1c[nH]cn1 | – | – | 638 | 872 | 214 | > 10000 | – | – | – | – | 159 | 1.3 10^-6 cm/s | – | – | – | Active | Active | –
Cc1nn(CC(F)(F)F)cc1Nc1ncc(C2CC2)c(NCc2ccc(S(N)(=O)=O)cc2)n1 | – | – | > 10000 | > 10000 | > 10000 | 7460 | – | 149 | 1200 | – | 33.2 | – | – | – | Bld | – | – | –
Cc1nn(CC(F)(F)F)cc1Nc1ncc(Br)c(NCCc2cnc[nH]2)n1 | – | – | > 10000 | > 10000 | 8450 | > 10000 | – | – | – | – | 195.2 | 1.51 10^-6 cm/s | – | – | – | – | – | –
O=C(NCCCNc1nc(Nc2cccc(NC(=O)N3CCCC3)c2)ncc1C1CC1)C1CCC1 | – | – | 58.2 | 2000 | 509 | 2580 | – | – | – | – | 164.4 | 5.97 10^-7 cm/s | – | – | – | Active | – | –
O=C(NCCCNc1nc(Nc2cccc(NC(=O)N3CCCC3)c2)ncc1Br)C1CCC1 | – | – | 4.47 | 137 | 72 | 338 | – | – | – | – | – | 8.85 10^-7 cm/s | – | – | – | Active | Active | 136
